According to ChEMBL document CHEMBL1133471, “Sequential cytotoxicity: a theory evaluated using novel 2-[4-(3-aryl-2-propenoyloxy)phenylmethylene]cyclohexanones and related compounds” (J Med Chem, 2000):
Starred links: 1 amine or outer side, 2 acyl side, 3 side chain; linkers in the order of their positions; H or OH if unused. Positions of bridges follow the written chain, without caps; N, C: chain ends. Non-standard residues stand in square brackets, D forms with d. Residues, ends and D or L forms follow the SMILES beside them. Chains are numbered I, II in the order given. Actinocin(1to9) = Cc1c2oc3c(C)ccc(C(=O)[*:2])c3nc-2c(C(=O)[*:1])c(N)c1=O; NMeV = CN[C@H](C(=O)O)C(C)C; Sar = CNCC(=O)O

Columns and labels:
[1] = species on record: Homo sapiens; assay: (§1) Inhibitory concentration was evaluated on human Jurkat T-cells after their exposure for 48 hours; assay type: functional, cell-based
How it was run: (§2)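 Human Jurkat T cells exposed to compounds for 48 h. Viability scored by nigrosin dye exclusion, used in place of trypan blue. IC50 and IC80 taken from the resulting viability data.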

[2] = test system: Tumor cancer cell line; assay: (§3) Mean graph mid point was measured on all cell lines.; assay type: functional, Homo sapiens
How it was run: (§4)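 Human tumor panel of about 55 lines: leukemia, melanoma, non-small-cell lung, colon, CNS, ovarian, renal, prostate and breast. Compounds generally tested from 10^-4 to 10^-8 M, noting 50% growth inhibition for each line. Mean graph midpoints taken for all lines, leukemic lines and colon lines. Duplicate or triplicate runs were averaged.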

[3] = species on record: Homo sapiens; assay: Inhibition of protein synthesis was evaluated on human Jurkat T-cells after 8 hours.; assay type: functional; set-up: concentration or dose not given beside the values
[4] = species on record: Homo sapiens; assay: Inhibition of RNA synthesis was evaluated on human Jurkat T-cells after 8 hours.; assay type: functional; set-up: concentration or dose not given beside the values
[5] = test system: leukaemia cell line; assay: Mean graph mid point was measured on leukemic cells.; assay type: functional, Homo sapiens; how it was run: as §4
[6] = test system: Colon carcinoma cell; assay: Mean graph mid point was measured on colon cancer cells.; assay type: functional, Homo sapiens; how it was run: as §4
[7] = species on record: Homo sapiens; assay: Apoptotic index calculated using human Jurkat T cells; assay type: functional
How it was run: (§5)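 Jurkat T cells exposed at concentrations giving IC80 (IC80 determined after 48 h exposure). Nuclei stained with ethidium bromide (0.1% w/v) plus acridine orange (0.1% w/v). Apoptotic index = (cells with apoptotic nuclei / cells counted) × 100.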

[8] = test system: MOLT-4; assay: Concentration required to inhibit 50% of cell growth on human Molt 4/C8 cells.; assay type: functional, cell-based
How it was run: (§6)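 Murine P388 D1 and L1210 leukemia cells and human Molt 4/C8 and CEM T-lymphocytes were tested. IC50 is the concentration inhibiting 50% of growth.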

[9] = test system: CCRF-CEM; assay: Concentration required to inhibit 50% of cell growth on CEM lymphocytes.; assay type: functional, cell-based; conditions: Homo sapiens; how it was run: as §6
[10] = test system: P388; assay: Concentration required to inhibit 50% of cell growth on murine P388 D1 cells.; assay type: functional, cell-based; conditions: Mus musculus
[11] = test system: L1210; assay: Concentration required to inhibit 50% of cell growth on murine L1210 cells.; assay type: functional, cell-based; conditions: Mus musculus; how it was run: as §6
[12] = Selectivity index is the ratio of MG MID value for all cell lines to that of leukemic cells; assay type: functional
[13] = Selectivity index is the ratio of MG MID value for all cell lines to that of colon cancer cells; assay type: functional
[14] = species on record: Homo sapiens; assay: Apoptotic index was evaluated on human Jurkat T-cells after 24 hours.(Using 80% inhibitory concentration); assay type: functional; how it was run: as §5
[15] = species on record: Homo sapiens; assay: as §1; assay type: functional; how it was run: as §2
[16] = test system: Mus musculus; assay: Ip score was calculated by implanting different tumor cell lines in hollow fibres in mice by the intraperitoneal route (Net cell kill was not observed).; assay type: functional
[17] = test system: Mus musculus; assay: sc score was calculated by implanting different tumor cell lines in hollow fibres in mice by the subcutaneously route (Net cell kill was not observed).; assay type: functional
[18] = test system: Panel colon (Carcinoma cell lines); assay: Mean graph mid point was measured on colon cancer cell lines.; assay type: functional, Homo sapiens; how it was run: as §4
[19] = test system: Tumor cell line; assay: as §3; assay type: functional, Homo sapiens; how it was run: as §4
[20] = test system: leukaemia cell line; assay: Mean graph mid point was measured on leukemicell lines.; assay type: functional, Homo sapiens; how it was run: as §4
[21] = species on record: Mus musculus; assay: Sc score was calculated by implanting different tumor cell lines in hollow fibres in mice by the occurred); assay type: functional
How it was run: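 Mice carried hollow fibers with 12 human tumor lines (colon, breast, NSCLC, melanoma, ovarian, CNS) implanted ip and sc. Compounds were given ip at two doses daily for 4 days. Fibers were collected 1 day after the last dose. Viable cell mass was measured by MTT formazan conversion, giving the sc score.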

[22] = test system: Mus musculus; assay: Ip score was calculated by implanting different tumor cell lines in hollow fibres in mice by the intraperitoneal route(Net cell kill was observed it indicates the cytotoxicity was occurred); assay type: functional
[23] = test system: Mus musculus; assay: Sc score was calculated by implanting different tumor cell lines in hollow fibres in mice by the subcutaneously route (Net cell kill was not observed); assay type: functional
[24] = test system: Mus musculus; assay: Ip score was calculated by implanting different tumor cell lines in hollow fibres in mice by the intraperitoneal route (Net cell kill was not observed); assay type: functional

Compound	MG MID [2]	MG MID [5]	MG MID [6]	IC50 [8]	IC50 [9]	IC50 [10]	IC50 [11]	SI [12]	SI [13]	other results
N[C@@H](Cc1ccc(N(CCCl)CCCl)cc1)C(=O)O	23.5 µM	4.65 µM	44.6 µM							IC50 [1]: 2.2 µM; Inhibition [3]: 17.3%; Inhibition [4]: 85.1%
C[C@@H]1C[C@@H]([C@H](O)CC2CC(=O)NC(=O)C2)C(=O)[C@@H](C)C1 [CYCLOHEXIMIDE]										IC50 [1]: 0.93 µM; Apoptotic index [7]: 38.3; Inhibition [3]: 71.9%; Inhibition [4]: 93.3%
COc1ccc(C(=O)Oc2ccc(/C=C3\CCCC(CN(C)C)C3=O)cc2)cc1 (stereo unspecified)				2.36 µM	5.07 µM	0.332 µM	2.87 µM			
Cc1ccc(/C=C/C(=O)Oc2ccc(/C=C3\CCCCC3=O)cc2)cc1				156 µM	230 µM	> 50 µM	202 µM			
O=C(/C=C/c1ccc(Cl)c(Cl)c1)Oc1ccc(/C=C2\CCCCC2=O)cc1	91.2 µM	53 µM	100 µM	47.3 µM	63.8 µM	> 50 µM	64.8 µM	1.7	0.9	
O=C(/C=C/c1ccc(Br)cc1)Oc1ccc(/C=C2\CCCCC2=O)cc1				180 µM	131 µM	> 50 µM	127 µM			IC50 [1]: 19.8 µM; Apoptotic index [14]: 23.3; Apoptotic index [7]: 23.3; Inhibition [3]: 69.1%; Inhibition [4]: 77.5%; IC80 [15]: 31.7 µM
O=C1CCCC/C1=C\c1ccc(OC(=O)c2ccc(Cl)cc2)cc1				38 µM	41 µM	25.5 µM	3.33 µM			
O=C1CCCC/C1=C\c1ccc(OC(=O)c2ccccc2)cc1						> 50 µM				
CN(C)CC1CCC/C(=C\c2ccc(OC(=O)/C=C/c3ccc(F)cc3)cc2)C1=O (stereo unspecified)				3.78 µM	6 µM	4.55 µM	1.84 µM			
C=C1C(=O)O[C@@H]2C[C@@H](C)[C@@H]3C=CC(=O)[C@@]3(C)[C@@H](O)[C@H]12 [HELENALIN]	1.45 µM	0.62 µM	1.42 µM					2.3	1	
COc1ccc(C(=O)Oc2ccc(/C=C3\CCCCC3=O)cc2)cc1				34 µM	36.1 µM	> 50 µM	43.4 µM			
Cc1c2oc3c(C)ccc(C(=O)N[C@@H]4C(=O)N[C@H](C(C)C)C(=O)N5CCC[C@H]5C(=O)N(C)CC(=O)N(C)[C@@H](C(C)C)C(=O)O[C@@H]4C)c3nc-2c(C(=O)N[C@@H]2C(=O)N[C@H](C(C)C)C(=O)N3CCC[C@H]3C(=O)N(C)CC(=O)N(C)[C@@H](C(C)C)C(=O)O[C@@H]2C)c(N)c1=O [DACTINOMYCIN] (I: T[dV]P[Sar][NMeV] / II: T[dV]P[Sar][NMeV]; ester I:1-I:C, II:1-II:C; linker I:N-II:N via Actinocin(1to9))										IC50 [1]: 0.0045 µM; Apoptotic index [7]: 35.5; Inhibition [3]: 49.2%; Inhibition [4]: 90.5%; IC80 [15]: 0.0072 µM
Cc1ccc(/C=C/C(=O)Oc2ccc(/C=C3\CCCC(CN(C)C)C3=O)cc2)cc1 (stereo unspecified)				3.39 µM	7.02 µM	1.29 µM	2.43 µM			
COc1ccc(/C=C/C(=O)Oc2ccc(/C=C3\CCCCC3=O)cc2)cc1	49.7 µM	9.36 µM	25.4 µM	2.06 µM	8.78 µM	9.03 µM	10.2 µM	5.3	2	
O=C(/C=C/c1ccc(F)cc1)Oc1ccc(/C=C2\CCCCC2=O)cc1				26.6 µM	14.4 µM	> 50 µM	30.9 µM			
O=C(/C=C/c1ccc(Cl)cc1)Oc1ccc(/C=C2\CCCCC2=O)cc1	91.2 µM	60.5 µM	81 µM	78.6 µM	63.4 µM	> 50 µM	64.3 µM	1.5	1.1	
CN(C)CC1CCC/C(=C\c2ccc(OC(=O)c3ccc(Cl)cc3)cc2)C1=O.Cl (stereo unspecified)	1.66 µM	0.307 µM	1.21 µM	5.11 µM	6.15 µM	0.425 µM	5.61 µM	5.4	1.4	IC50 [1]: 3.5 µM; Ip score [16]: 2; Apoptotic index [7]: 73.3; Inhibition [3]: 62%; Inhibition [4]: 88.4%; Subcut score [17]: 10; IC80 [15]: 5.6 µM
COc1ccc(/C=C/C(=O)Oc2ccc(/C=C3\CCCC(CN(C)C)C3=O)cc2)cc1 (stereo unspecified)						2.41 µM				
O=c1[nH]cc(F)c(=O)[nH]1 [FLUOROURACIL]	32.6 µM	27.6 µM	7.9 µM	23 µM	8.9 µM	0.49 µM	0.28 µM			
O=C(/C=C/c1ccccc1)Oc1ccc(/C=C2\CCCCC2=O)cc1	36.3 µM	8.32 µM	29.1 µM	30.7 µM	26 µM	20.3 µM	30.7 µM	4.4	1.3	
CN(C)CC1CCC/C(=C\c2ccc(OC(=O)/C=C/c3ccc(Cl)c(Cl)c3)cc2)C1=O.Cl (stereo unspecified)				4.57 µM	5.82 µM	4.18 µM	3.31 µM	4.3	1.5	MG MID [18]: 2.38 µM; MG MID [19]: 3.57 µM; MG MID [20]: 0.83 µM
CN(C)CC1CCC/C(=C\c2ccc(OC(=O)c3ccccc3)cc2)C1=O (stereo unspecified)				24.1 µM	29.4 µM	0.18 µM	23.4 µM			
CN(C)CC1CCC/C(=C\c2ccc(OC(=O)/C=C/c3ccccc3)cc2)C1=O.Cl (stereo unspecified)	2.41 µM	1.06 µM	2.21 µM	39.5 µM	42.8 µM	4.02 µM	32.8 µM	2.3	1.1	Subcut score [21]: 14; Ip score [22]: 12
CN(C)CC1CCC/C(=C\c2ccc(OC(=O)/C=C/c3ccc(Br)cc3)cc2)C1=O.Cl (stereo unspecified)				3.06 µM	4.44 µM	4.03 µM	1.78 µM			IC50 [1]: 4.47 µM; Apoptotic index [7]: 59.2; Inhibition [3]: 46.6%; Inhibition [4]: 84.5%; IC80 [15]: 7.63 µM
CN(C)CC1CCC/C(=C\c2ccc(OC(=O)/C=C/c3ccc(Cl)cc3)cc2)C1=O.Cl (stereo unspecified)	3.58 µM	0.864 µM	2.3 µM	2.65 µM	3.56 µM	1.61 µM	1.74 µM	4.1	1.6	IC50 [1]: 2.53 µM; Apoptotic index [7]: 87; Subcut score [23]: 6; Inhibition [3]: 37%; Inhibition [4]: 78%; Ip score [24]: 0; IC80 [15]: 4.04 µM
Cc1ccc(C(=O)Oc2ccc(/C=C3\CCCCC3=O)cc2)cc1				25.6 µM	22.7 µM	> 50 µM	44.8 µM			
O=C(CCc1ccccc1)Oc1ccc(/C=C2\CCCCC2=O)cc1				31.1 µM	34.4 µM	21.9 µM	52.4 µM			
